Calls of active or inactive are those of the source. No cut-off for these calls is given here.
Assays:
[1] = tested on: Staphylococcus epidermidis; experiment: Antibacterial activity against penicillin-resistant Staphylococcus epidermidis clinical isolates incubated for 24 hrs by tube-dilution method; assay type: functional
Escherichia coli [2] = experiment: Inhibition of FtsZ in penicillin-susceptible Escherichia coli ATCC 25922 assessed as lowest drug concentration causing inhibition of cell division incubated for 5 hrs by phase-contrast light microscopy
In short: (§1)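 Cell division inhibition judged from bacterial cell morphology under phase-contrast light microscopy, scored as lowest concentration altering division; penicillin-susceptible strains B. subtilis ATCC9372, E. coli ATCC25922, P. aeruginosa ATCC27853, S. aureus ATCC25923.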

Escherichia coli [3] = experiment: Antibacterial activity against penicillin-susceptible Escherichia coli ATCC 25922 incubated for 24 hrs by tube-dilution method; assay type: functional; details: ATCC 25922, 24 h
In short: (§2)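 MIC by tube dilution per NCCLS; B. subtilis ATCC9372, E. coli ATCC25922, P. aeruginosa ATCC27853 and S. aureus ATCC25923 are penicillin-susceptible strains.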

Staphylococcus aureus [4] = experiment: Antibacterial activity against penicillin-resistant Staphylococcus aureus clinical isolates incubated for 24 hrs by tube-dilution method; assay type: functional
Staphylococcus aureus [5] = experiment: Antibacterial activity against penicillin-susceptible Staphylococcus aureus ATCC 25923 incubated for 24 hrs by tube-dilution method; assay type: functional; details: ATCC 25923, 24 h; in short: as §2
Staphylococcus aureus [6] = experiment: Potency index, ratio of MIC for oxacillin sodium to MIC for test compound against […] Staphylococcus aureus ATCC 29213 incubated for 24 hrs by tube-dilution method; assay type: functional
Pseudomonas aeruginosa [7] = experiment: Antibacterial activity against penicillin-susceptible Pseudomonas aeruginosa ATCC 27853 incubated for 24 hrs by tube-dilution method; assay type: functional; details: ATCC 27853, 24 h; in short: as §2
Sus scrofa [8] = organism: Sus scrofa; experiment: Induction of porcine tubulin polymerisation at 2 times MIC for penicillin-resistant Staphylococcus aureus by fluorescence microscopy
In short: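 Polymerisation of mammalian tubulin measured with a commercial tubulin assay kit, read by fluorescence of the kit reporter, with paclitaxel as the positive control for enhanced polymerisation.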

Staphylococcus aureus [9] = experiment: Potency index, ratio of MIC for curcumin to MIC for test compound against […] Staphylococcus aureus ATCC 29213 incubated for 24 hrs by tube-dilution method; assay type: functional
Streptococcus pyogenes [10] = experiment: Antibacterial activity against penicillin-resistant Streptococcus pyogenes clinical isolates incubated for 24 hrs by tube-dilution method; assay type: functional
Pseudomonas aeruginosa [11] = experiment: Inhibition of FtsZ in penicillin-susceptible Pseudomonas aeruginosa ATCC 27853 assessed as lowest drug concentration causing inhibition of cell division incubated for 5 hrs by phase-contrast light microscopy; in short: as §1
Staphylococcus aureus [12] = experiment: Antibacterial activity against […] Staphylococcus aureus ATCC 29213 incubated for 24 hrs by tube-dilution method; assay type: functional; details: ATCC 29213, 24 h
In short: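 Broth tube-dilution MIC run as NCCLS recommends, against the […] S. aureus strain ATCC29213.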

Bacillus subtilis [13] = experiment: Inhibition of FtsZ in penicillin-susceptible Bacillus subtilis ATCC 9372 assessed as lowest drug concentration causing inhibition of cell division incubated for 5 hrs by phase-contrast light microscopy; in short: as §1
Bacillus subtilis [14] = experiment: Antibacterial activity against penicillin-susceptible Bacillus subtilis ATCC 9372 incubated for 24 hrs by tube-dilution method; assay type: functional; details: ATCC 9372, 24 h; in short: as §2
Streptococcus pyogenes [15] = experiment: Antibacterial activity against penicillin-susceptible Streptococcus pyogenes clinical isolates incubated for 24 hrs by tube-dilution method; assay type: functional
Staphylococcus aureus [16] = experiment: Inhibition of FtsZ in penicillin-susceptible Staphylococcus aureus ATCC 25923 assessed as lowest drug concentration causing inhibition of cell division incubated for 5 hrs by phase-contrast light microscopy; in short: as §1
Sus scrofa [17] = organism: Sus scrofa; experiment: Inhibition of porcine tubulin polymerisation at 256 ug/ml by fluorescence microscopy
In short: (§3)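 Polymerisation of mammalian tubulin followed with a commercial tubulin assay kit using a fluorescent reporter; compounds tested at 32 µg/mL or 256 µg/mL, paclitaxel as positive control.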

Streptococcus pyogenes [18] = experiment: Potency index, ratio of MIC for oxacillin sodium to MIC for test compound against penicillin-susceptible Streptococcus pyogenes clinical isolates incubated for 24 hrs by tube-dilution method; assay type: functional
Bacillus subtilis [19] = experiment: Potency index, ratio of MIC for sanguinarine to MIC for test compound against penicillin-susceptible Bacillus subtilis ATCC 9372 incubated for 24 hrs by tube-dilution method; assay type: functional
Bacillus subtilis [20] = experiment: Potency index, ratio of MIC for ciprofloxaxin to MIC for test compound against penicillin-susceptible Bacillus subtilis ATCC 9372 incubated for 24 hrs by tube-dilution method; assay type: functional
Sus scrofa [21] = organism: Sus scrofa; experiment: Inhibition of porcine tubulin polymerisation at 32 ug/ml by fluorescence microscopy; in short: as §3
Streptococcus pyogenes [22] = experiment: Potency index, ratio of MIC for sanguinarine to MIC for test compound against penicillin-susceptible Streptococcus pyogenes clinical isolates incubated for 24 hrs by tube-dilution method; assay type: functional
Bacillus subtilis [23] = experiment: Potency index, ratio of MIC for curcumin to MIC for test compound against penicillin-susceptible Bacillus subtilis ATCC 9372 incubated for 24 hrs by tube-dilution method; assay type: functional
Bacillus subtilis [24] = experiment: Potency index, ratio of MIC for oxacillin sodium to MIC for test compound against penicillin-susceptible Bacillus subtilis ATCC 9372 incubated for 24 hrs by tube-dilution method; assay type: functional

SMILES: CSc1cccc2c3ccccc3c[n+](C)c12.[Cl-]
- MIC [1]: > 128 µg/mL
- MIC (Escherichia coli [2]): 128 µg/mL
- MIC (Escherichia coli [3]): > 128 µg/mL
- MIC (Staphylococcus aureus [4]): 8 µg/mL
- MIC (Staphylococcus aureus [5]): 16 µg/mL
- Ratio (Staphylococcus aureus [6]): 8
- MIC (Pseudomonas aeruginosa [7]): > 128 µg/mL
- Activity (Sus scrofa [8]): inactive
- Ratio (Staphylococcus aureus [9]): 8
- MIC (Streptococcus pyogenes [10]): 8 µg/mL
- MIC (Pseudomonas aeruginosa [11]): > 128 µg/mL
- MIC (Staphylococcus aureus [12]): 16 µg/mL
- MIC (Bacillus subtilis [13]): 8 µg/mL
- MIC (Bacillus subtilis [14]): 8 µg/mL
- MIC (Streptococcus pyogenes [15]): 8 µg/mL
- MIC (Staphylococcus aureus [16]): 16 µg/mL

SMILES: C[n+]1cc2ccccc2c2cc(OC(F)(F)F)ccc21.[Cl-]
- MIC [1]: 128 µg/mL
- MIC (Escherichia coli [2]): > 128 µg/mL
- MIC (Escherichia coli [3]): > 128 µg/mL
- MIC (Staphylococcus aureus [4]): 128 µg/mL
- MIC (Staphylococcus aureus [5]): 128 µg/mL
- MIC (Pseudomonas aeruginosa [7]): > 128 µg/mL
- Activity (Sus scrofa [8]): inactive
- MIC (Streptococcus pyogenes [10]): 128 µg/mL
- MIC (Pseudomonas aeruginosa [11]): > 128 µg/mL
- MIC (Staphylococcus aureus [12]): > 128 µg/mL
- MIC (Bacillus subtilis [13]): 64 µg/mL
- inhibition (Sus scrofa [17]): Active
- MIC (Bacillus subtilis [14]): 128 µg/mL
- MIC (Streptococcus pyogenes [15]): 128 µg/mL
- MIC (Staphylococcus aureus [16]): 128 µg/mL

SMILES: CC(C)c1cccc2c3ccccc3c[n+](C)c12.[Cl-]
- MIC [1]: 64 µg/mL
- MIC (Escherichia coli [2]): > 128 µg/mL
- Ratio (Streptococcus pyogenes [18]): 4
- Ratio (Bacillus subtilis [19]): 2
- Ratio (Bacillus subtilis [20]): 2
- MIC (Escherichia coli [3]): > 128 µg/mL
- MIC (Staphylococcus aureus [4]): 16 µg/mL
- MIC (Staphylococcus aureus [5]): 8 µg/mL
- inhibition (Sus scrofa [21]): Active
- MIC (Pseudomonas aeruginosa [7]): > 128 µg/mL
- Activity (Sus scrofa [8]): inactive
- Ratio (Streptococcus pyogenes [22]): 2
- MIC (Streptococcus pyogenes [10]): 8 µg/mL
- MIC (Pseudomonas aeruginosa [11]): > 128 µg/mL
- MIC (Staphylococcus aureus [12]): 64 µg/mL
- MIC (Bacillus subtilis [13]): 4 µg/mL
- Ratio (Bacillus subtilis [23]): 8
- MIC (Bacillus subtilis [14]): 4 µg/mL
- MIC (Streptococcus pyogenes [15]): 4 µg/mL
- Ratio (Bacillus subtilis [24]): 2
- MIC (Staphylococcus aureus [16]): 8 µg/mL
